Test results reported in publication PMC8485890 (Hepatology Communications, 2021).

Legend:
[1] = system: C57BL/6J mice; assay: Survival of mice after APAP overdose; type: in vivo, mouse (C57BL/6J); details: APAP 600 mg/kg oral gavage, within 24 hours
How it was run: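 Fasted C57BL/6J mice were dosed by oral gavage with APAP dissolved in warm saline, at several doses including 600 mg/kg, and survival was tracked (n ≥ 9 per group). In the 24-h treatment arm, peptide was given intravenously at 100 µg/dose, 6, 12 and 18 h after APAP.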

[2] = system: liver of APAP-treated mice; assay: Serum ALT; type: in vivo, mouse; details: APAP 600 mg/kg oral gavage; 6 to 36 hours after overdose
How it was run: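 Fasted mice received APAP 600 mg/kg, dissolved in warm saline, by oral gavage. Hepatocyte necrosis was followed over time by serum ALT, and liver sections were examined by H&E histopathology. Groups had at least five mice, and each experiment was done at least twice. Data are mean ± SEM, analysed by t test or one-way ANOVA.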

[3] = system: liver; assay: Histopathology of liver sections; type: in vivo, mouse; details: APAP 600 mg/kg, H&E-stained liver sections, up to 24 hours
How it was run: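 APAP (600 mg/kg) was given in warm saline by oral gavage to fasted mice. Livers were taken at times up to 24 h. Necrotic areas were scored on sections stained with hematoxylin and eosin. Groups had at least five mice, and experiments were repeated at least twice. Data are mean ± SEM.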

[4] = system: pro-inflammatory mediators in liver and serum; assay: Cytokine/chemokine ELISA in liver lysates and serum of APAP-treated mice; type: in vivo, mouse; details: APAP 600 mg/kg, as early as 6 hours
How it was run: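 Fasted mice received APAP (600 mg/kg) dissolved in warm saline by oral gavage; controls received vehicle. TNF-α, CXCL1, CXCL2 and CXCL6 were measured by ELISA in liver lysates and serum over a time course after overdose. Groups had at least five mice, and experiments were run at least twice. Data are mean ± SEM, compared by one-way ANOVA.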

[5] = system: neutrophils in the liver; assay: Neutrophil recruitment to the liver; type: in vivo, mouse (LysM-eGFP); details: APAP-treated LysM-eGFP mice, time course
How it was run: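 LysM-eGFP mice were fasted and given oral APAP in warm saline. Neutrophils were counted in the liver by their GFP signal using confocal intravital microscopy over the injury time course. Extracellular DNA was visualised with i.v. Sytox green (2 µL of 5 mM). Groups had at least five mice, with experiments repeated at least twice. Data are mean ± SEM.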

[6] = system: myeloperoxidase (MPO) activity in liver; assay: MPO activity in liver lysates; type: in vivo, mouse; details: APAP-treated C57BL/6J mice
How it was run: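 MPO activity was measured in liver lysates as an estimate of neutrophil infiltration. C57BL/6J mice were fasted, then dosed with APAP in warm saline by oral gavage. Treatment arms received 100 µg peptide i.v. at 6, 12 and 18 h after overdose. Groups had at least five mice, and each experiment was run at least twice. Data are mean ± SEM, compared by t test or one-way ANOVA.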

[7] = system: APAP-induced liver injury; details: reducing agent; cited from earlier work
[8] = system: bacterial DNA; details: bacterial DNA present in skin injury; cited from earlier work
[9] = cited from earlier work
[10] = system: extracellular DNA and MIG30 staining in the liver; assay: Enzymatic removal of DNA and MIG30 staining from the injured liver; type: in vivo, mouse; details: APAP-treated mice, MIG30-TAMRA 20 µg; hyaluronidase 1,000 U or heparinase III 100 µg i.v.; up to 10 minutes
How it was run: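 Fasted mice received APAP (dissolved in warm saline) by oral gavage. They then received i.v. Sytox green and 20 µg TAMRA-labelled peptide. Next they were given i.v. hyaluronidase (1,000 U) or heparinase III (100 µg); DNase 1 (1,000 U) was given similarly. Mean fluorescence intensity of DNA and peptide in liver was followed by confocal intravital microscopy for up to 10 minutes.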

Molecule: CC(=O)Nc1ccc(O)cc1 [APAP, Acetaminophen]
- mortality [1]: 40%
- liver damage (serum ALT levels) [2]: significant liver damage as early as 6 hours after APAP intoxication and up to 36 hours after the overdose
- hepatic necrosis (histopathology) [3]: extensive hepatic necrosis
- CXCL1 produced in the liver [4]: significant amounts
- CXCL2 produced in the liver [4]: significant amounts
- CXCL6 produced in the liver [4]: significant amounts
- TNF-α produced in the liver [4]: significant amounts
- neutrophil infiltration in the liver [5]: profound neutrophil infiltration was observed between 12 and 36 hours after injury, which was maximal at the 24‐hour timepoint
- neutrophils in liver by MPO assay [6]: presence of neutrophils predominantly 24 hours after APAP treatment

Molecule: CC(=O)N[C@@H](CS)C(=O)O [N‐acetylcysteine]
- effect on APAP-induced liver injury and inflammation [7]: effective only if given soon after the APAP challenge or as a pretreatment

Molecule: CXCL10: chemokine CXCL10
- binding to bacterial DNA [8]: bind to bacterial DNA

Molecule: CXCL11: chemokine CXCL11
- binding to bacterial DNA [8]: bind to bacterial DNA

Molecule: KKVLKVRKAQRSRQKKTT [control peptide]
- GAG binding [9]: poor GAG affinity

Molecule: hyaluronidase
- removal of MIG30 staining from liver by glycosidase [10]: Neither the DNA nor the MIG30 staining were significantly removed

B1: heparinase: Heparinase III produced and provided by A. Kungl (protein, UniProt Q59289 25-659, looked up)
Heparin-sulfate lyase: QSSSITRKDFDHINLEYSGLEKVNKAVAAGNYDDAAKALLAYYREKSKAREPDFSNAEKPADIRQPIDKVTREMADKALVHQFQPHKGYGYFDYGKDINWQMWPVKDNEVRWQLHRVKWWQAMALVYHATGDEKYAREWVYQYSDWARKNPLGLSQDNDKFVWRPLEVSDRVQSLPPTFSLFVNSPAFTPAFLMEFLNSYHQQADYLSTHYAEQGNHRLFEAQRNLFAGVSFPEFKDSPRWRQTGISVLNTEIKKQVYADGMQFELSPIYHVAAIDIFLKAYGSAKRVNLEKEFPQSYVQTVENMIMALISISLPDYNTPMFGDSWITDKNFRMAQFASWARVFPANQAIKYFATDGKQGKAPNFLSKALSNAGFYTFRSGWDKNATVMVLKASPPGEFHAQPDNGTFELFIKGRNFTPDAGVFVYSGDEAIMKLRNWYRQTRIHSTLTLDNQNMVITKARQNKWETGNNLDVLTYTNPSYPNLDHQRSVLFINKKYFLVIDRAIGEATGNLGVHWQLKEDSNPVFDKTKNRVYTTYRDGNNLMIQSLNADRTSLNEEEGKVSYVYNKELKRPAFVFEKPKKNAGTQNFVSIVYPYDGQKAPEISIRENKGNDFEKGKLNLTLTINGKQQLVLVP
- removal of MIG30 staining from liver by glycosidase [10]: Neither the DNA nor the MIG30 staining were significantly removed

B2: CXCL9: full-length chemokine CXCL9 (protein, UniProt Q07325 1-125, looked up)
chain: MKKSGVLFLLGIILLVLIGVQGTPVVRKGRCSCISTNQGTIHLQSLKDLKQFAPSPSCEKIEIIATLKNGVQTCLNPDSADVKELIKKWEKQVSQKKKQKNGKKHQKKKVLKVRKSQRSRQKKTT
modifications: full-length
- binding to bacterial DNA [8]: bind to bacterial DNA
